FN deposit inh: fibronectin deposition inhibition; AH1F fibroblasts, Alexa488-fibronectin deposition fluorescence, overnight; inhibition, % at 12.6 µM; actives 0.086% (n = 350,000); AID 743247;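 active means mean inhibition across replicates of 30% or more, regardless of how many single replicates reach that level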;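 further: positive control wells lacked labelled fibronectin entirely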
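Material – AH1F fibroblast monolayer, labelled fibronectin deposition · Reagent – labelled fibronectin 24 nM · Timing – 1 h adhesion, overnight exposure · Measured by – fluorescence at 485 nm excitation, 525 nm emission · Read-out – inhibition of fibronectin deposition signal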
CASP6 VEID inh: blocks human caspase-6 cleavage activity | purified caspase-6, Z-VEID-R110 cleavage fluorescence | actives 0.53% (n = 350,000) | inhibition, % at 12.5 µM;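 active means mean inhibition across replicates at least about 35%, with every replicate also reaching that limit, limit read from the data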;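 further: 0% = median of neutral control wells and 100% = no fluorescence left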
CaV13 ICDI inh: Primary screen for inhibitors of IQ motif and Ca2+-dependent inactivation inhibitor domain binding in CACNA1D, Förster resonance energy transfer in living cells, … | HEK cells, CFP/YFP FRET ICDI-IQ, plate reader, 10 min; percent FRET-ratio fall versus neutral wells | inhibition, % at 12.3 µM | actives 0.098% (n = 340,000) | AID 743397;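 active means mean replicate inhibition of at least 30% and at least 1% of replicates passing that level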;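 further: 0% = median of the neutral control wells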
NSD2 HMT inh: inhibitors of human histone methyltransferase NSD2; O96028; NSD2 peptide methylation, AlphaScreen, 120 min; inhibition, % at 12.5 µM; actives 0.54% (n = 310,000); AID 743445; in the data active means inhibition above about 50%
NPR2 activator: GC-B (human) receptor activation. P20594. activation, % at 10 µM. actives 0.11% (n = 370,000). HEK293-GC-B cells, CNP EC30, cGMP TR-FRET; 0% at EC30 CNP, 100% saturating CNP;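 active means activation at 10 µM reaching about 35% in either raw or pattern-adjusted values, limit read from the data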
NPR1 activator: GC-A (human) enzyme activation. activation, % at 10 µM. actives 0.14% (n = 370,000). P16066. HEK293 GC-A cells, cGMP TR-FRET, EC30 ANP; 0% at EC30 ANP, 100% saturating ANP; in the data active means activation above about 40%
Target sequence (P16066 whole entry, looked up): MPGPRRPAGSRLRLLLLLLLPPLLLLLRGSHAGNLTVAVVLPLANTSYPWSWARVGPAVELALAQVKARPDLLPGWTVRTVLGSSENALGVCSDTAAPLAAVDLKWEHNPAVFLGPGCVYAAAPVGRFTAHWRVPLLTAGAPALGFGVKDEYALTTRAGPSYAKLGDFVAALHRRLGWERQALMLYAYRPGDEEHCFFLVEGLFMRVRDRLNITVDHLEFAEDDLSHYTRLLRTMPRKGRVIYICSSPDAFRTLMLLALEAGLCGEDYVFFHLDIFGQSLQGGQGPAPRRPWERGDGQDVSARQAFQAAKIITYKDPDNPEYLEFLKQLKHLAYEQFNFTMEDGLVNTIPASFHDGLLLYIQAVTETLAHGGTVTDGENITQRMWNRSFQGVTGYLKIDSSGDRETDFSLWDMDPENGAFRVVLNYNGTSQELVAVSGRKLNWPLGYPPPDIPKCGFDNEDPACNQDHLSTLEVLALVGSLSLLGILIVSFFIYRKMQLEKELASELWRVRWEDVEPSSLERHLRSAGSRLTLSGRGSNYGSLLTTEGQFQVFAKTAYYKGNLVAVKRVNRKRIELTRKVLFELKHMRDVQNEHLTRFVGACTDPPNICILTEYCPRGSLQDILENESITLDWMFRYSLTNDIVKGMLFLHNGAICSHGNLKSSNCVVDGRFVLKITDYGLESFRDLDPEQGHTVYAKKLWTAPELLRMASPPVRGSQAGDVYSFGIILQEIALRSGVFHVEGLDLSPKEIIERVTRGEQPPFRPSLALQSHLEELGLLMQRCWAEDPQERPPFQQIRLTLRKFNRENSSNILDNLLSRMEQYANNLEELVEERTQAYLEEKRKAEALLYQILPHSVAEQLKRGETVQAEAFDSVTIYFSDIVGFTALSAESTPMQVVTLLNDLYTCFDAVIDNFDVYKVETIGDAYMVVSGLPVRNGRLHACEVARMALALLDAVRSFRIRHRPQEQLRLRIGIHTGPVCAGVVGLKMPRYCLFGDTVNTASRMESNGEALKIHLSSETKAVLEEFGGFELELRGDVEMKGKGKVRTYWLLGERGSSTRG
AlphaScreen art: interferes with AlphaScreen signal, flagging NSD2 false positives; shares compounds with NSD2 HMT inh; AID 1053174; actives 9.4% (n = 1,500); AlphaScreen artifact counterscreen, preloaded methylated H4 peptide; AC35, µM (doses to about 10 µM), for inactives: at the top dose activity change, negative = signal loss; call rule not given here
An asterisk follows results filed as active; nt = not tested or not shown. Shown are actives, neighbours in structure and some others; about 0.99% of the full set was active somewhere.

SMILES	FN deposit inh	CASP6 VEID inh	CaV13 ICDI inh	NSD2 HMT inh	NPR2 activator	NPR1 activator	AlphaScreen art
C=CCn1c(SCc2ccc(C#N)cc2)nnc1-c1ccc(C)cc1	8.7	nt	-2.9	61.2*	-1.6	-9.8	-2.3%
Cc1cc(C)c(Nc2cc(S(=O)(=O)O)c(N)c3c2C(=O)c2ccccc2C3=O)c(C)c1	5.2	nt	-4.7	144.7*	-34.9	-29.1	6.19µM*
O=C(NCCO)c1cc([N+](=O)[O-])cc2c1C=Cc1ccccc1O2	10.3	1.4	-2.1	5.7	-2.6	-0.2	nt
C[C@@H]1CN([C@@H](C)CO)C(=O)Cc2cc(NC(=O)Cn3cnnn3)ccc2O[C@H]1CN(C)Cc1ccc(Cl)c(Cl)c1	3.4	-0.8	nt	nt	nt	nt	nt
CC(=O)N1[C@H](CN(C(=O)c2ccccc2)C(C)C)[C@@H](c2ccccc2)[C@@H]1CO	nt	-3.7	nt	nt	nt	nt	nt
O=C(Nc1nccs1)c1ccc2nccnc2c1	3.8	nt	-5.7	125.4*	0.8	-1.7	-2.3%
O=C1CC(=O)Nc2cc(S(=O)(=O)Nc3ccc(Cl)c(C(F)(F)F)c3)ccc2N1	-1.8	2.6	-2.6	51.8*	4.9	-1.4	-1.2%
NS(=O)(=O)c1ccc(N/N=C/c2ccncc2)cc1	-3.2	1.0	-4.0	127.9*	-0.9	-3.5	-2.7%
Cc1cccc(Nc2nnc(-c3ccc(N4CCOCC4)c([N+](=O)[O-])c3)c3ccccc23)c1	7.1	1.2	-1.0	53.2*	48.2*	31.9	-9.7%
O=C(Nc1ccc(S(=O)(=O)Nc2ncccn2)cc1)c1ccc(S(=O)(=O)N2CCCC2)cc1	-3.3	1.0	-3.7	2.8	2.8	-0.3	nt
COc1ccc(/C=C2/C(=O)ON=C2C)cc1Cl	4.5	2.7	-9.3	1.4	25.5	36.4	nt
CCCc1cn(CC[C@@H]2CC[C@@H](NC(=O)C3CCC3)[C@@H](CO)O2)nn1	nt	0.6	nt	nt	nt	nt	nt
O=C(CSc1n[nH]c(-c2ccco2)n1)Nc1ccccc1Cl	7.8	0.7	-5.5	1.8	-1.4	0.8	nt
COc1cc(OC)c([N+](=O)[O-])cc1/C=N/NC(=O)c1ccncc1	7.0	15.2	-4.4	80.5*	1.5	0.9	0.5%
CCCC(C(=O)NC(C)(C)C)N(CC1CCCO1)C(=O)CNS(=O)(=O)c1ccc(F)cc1 (stereo unspecified)	0.7	-2.3	-2.2	83.2*	0.6	-0.3	-1.3%
Cn1c(SCC(=O)Nc2ccc3c(c2)OCCO3)nnc1-c1ccncc1	10.8	-0.6	-6.9	77.0*	-0.1	-0.3	-4.6%
O=C(C[C@@H]1CC[C@@H]2[C@H](COC[C@@H](O)CN2Cc2cccc(C(F)(F)F)c2)O1)NCc1ccc(F)cc1	-13.9	3.4	nt	nt	nt	nt	nt
CCC(=O)N1CC(=O)N2[C@H](CO)[C@H](c3ccc(C#Cc4cccc(OC)c4)cc3)[C@@H]2C1	nt	1.0	nt	nt	nt	nt	nt
O=C(c1ccccc1OC(F)F)N1CCN(S(=O)(=O)/C=C/c2ccccc2)CC1	nt	nt	nt	-2.4	nt	nt	nt
CCCN1C[C@H](C)[C@H](OC)CN(C)C(=O)c2cc(NS(=O)(=O)c3ccccc3)ccc2OC[C@H]1C	-6.7	nt	nt	nt	nt	nt	nt
COC(=O)c1ccc(Cn2cc(/C=C\[N+](=O)[O-])c3ccccc32)o1	5.9	5.4	-4.8	2.6	-8.8	-11.3	nt
O=C(NCC[C@H]1CC[C@H](NC(=O)Nc2cc(F)ccc2F)[C@H](CO)O1)Nc1ccc(Cl)cc1	0.5	-1.4	nt	nt	nt	nt	nt
COC(=O)[C@@H]1[C@@H](CO)[C@@H]2Cn3c(ccc(-c4cccc(F)c4)c3=O)[C@@H]2N1S(C)(=O)=O	nt	1.1	nt	nt	nt	nt	nt
O=S(=O)(Nc1ccc(C(O)(C(F)(F)F)C(F)(F)F)cc1)c1ccc(S(=O)(=O)c2ccccc2)s1	nt	nt	nt	2.9	nt	nt	nt
O=C(Nc1ccc(O)cc1)C1CC=CCC1 (stereo unspecified)	12.4	nt	-3.5	126.3*	1.1	-0.3	-4.9%
SMILES	FN deposit inh	CASP6 VEID inh	CaV13 ICDI inh	NSD2 HMT inh	NPR2 activator	NPR1 activator	AlphaScreen art
CC(=O)c1ccc(S(=O)(=O)Nc2cccc(-n3cnnn3)c2)cc1	-0.1	55.8*	-1.6	114.9*	-1.2	5.4	-12.9%
Cc1ccc(C(=O)NC2(O)C(=O)c3ccccc3C2=O)cc1C	-9.8	21.6	-4.0	110.3*	-0.8	-0.3	3.1%
CC(NC(=O)Cc1ccccc1)c1ccccc1 (stereo unspecified)	0.0	-2.5	-20.6	-2.9	0.7	-6.4	nt
O=C(CCc1ccccc1)NCCCN1CCOCC1	6.1	nt	-3.6	98.2*	5.8	2.7	-0.2%
CCOc1cc2c(C#N)c(N3CCOCC3)nc(N)c2c(N)n1	nt	nt	nt	70.4*	-0.1	12.2	1.4%
CCOC(=O)N1CCN(C(=O)CSCC(=O)Nc2nc(-c3ccc(-c4ccccc4)cc3)cs2)CC1	2.4	-1.1	-6.2	nt	2.5	-5.2	nt
COc1ccc(-c2cc(-c3ccccc3)nc3ncnn23)cc1	0.7	4.9	-3.2	nt	-3.2	-1.0	nt
Cn1c(N)c(C#N)c2c(c1=S)CSC(C)(C)C2	-1.3	nt	nt	50.7*	-1.2	2.9	-2.4%
O=C(N[C@H]1CC[C@@H](CCNS(=O)(=O)c2ccc(F)cc2)O[C@@H]1CO)C1CCC1	-0.6	0.1	nt	nt	nt	nt	nt
O=C1C=CCCN1C(=O)/C=C/c1ccccc1	nt	-1.1	nt	nt	nt	nt	nt
CNC(=O)C[C@H]1CC[C@@H]2[C@@H](COc3ccc(NS(=O)(=O)c4ccc(F)cc4)cc3C(=O)N2C)O1	3.6	nt	nt	nt	nt	nt	nt
COc1ccc(C)cc1COC(=O)c1[nH]c(C)c(C(C)=O)c1C	6.9	-0.5	-2.8	54.6*	-1.8	1.4	-1.7%
CS(=O)(=O)N1CC(=O)N2[C@H](C1)[C@H](c1ccc(C#CCc3ccccc3)cc1)[C@@H]2CO	nt	4.5	nt	nt	nt	nt	nt
COc1ccc(CN(C(=O)CN2C(=O)NC3(CCC(C)CC3)C2=O)C(C)Cc2cccs2)cc1 (stereo unspecified)	-6.7	2.9	-5.9	55.4*	4.4	-0.8	-6.7%
CC(C)CC#Cc1cnc2c(c1)C(=O)N([C@@H](C)CO)C[C@@H](C)[C@H](CN(C)S(=O)(=O)c1cn(C)cn1)O2	-33.8	-0.8	nt	nt	nt	nt	nt
CNCCCCOc1ccccc1-c1ccccc1	5.8	0.9	-3.2	64.5*	-2.3	-6.5	-7.2%
Cc1cc(NC(=O)c2cccc(S(=O)(=O)N3CCOCC3)c2)no1	4.3	nt	nt	1.0	4.6	-2.6	nt
